Assay results reported in ChEMBL document CHEMBL1132282, “Discovery of novel non-peptide CCR1 receptor antagonists” (J Med Chem, 1999).
Blank lines part the entries; values can stand above or below the compound they belong to.

Legend:
[1] = biological target: T1, C-C chemokine receptor type 1 (Homo sapiens) (UniProt P32246); experiment: Inhibition of [125I]-MIP-1 alpha binding to recombinant human C-C chemokine receptor type 1 expressed in HEK293 cells at 10 uM concentration; assay type: cell-based
T1 sequence (whole entry): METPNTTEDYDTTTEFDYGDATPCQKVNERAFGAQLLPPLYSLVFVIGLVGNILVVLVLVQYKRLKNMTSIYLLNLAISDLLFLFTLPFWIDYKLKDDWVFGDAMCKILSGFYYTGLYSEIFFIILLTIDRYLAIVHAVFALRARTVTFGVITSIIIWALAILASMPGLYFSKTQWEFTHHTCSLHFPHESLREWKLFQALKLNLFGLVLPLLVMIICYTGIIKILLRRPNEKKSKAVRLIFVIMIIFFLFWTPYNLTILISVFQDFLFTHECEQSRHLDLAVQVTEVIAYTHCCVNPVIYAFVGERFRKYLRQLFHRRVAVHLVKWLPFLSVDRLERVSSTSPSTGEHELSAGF

[2] = biological target: T1, C-C chemokine receptor type 1 (Homo sapiens); experiment: Inhibition of [125I]-MIP-1 alpha binding to recombinant human C-C chemokine receptor type 1 expressed in HEK293 cells at 3 uM concentration; assay type: cell-based
[3] = biological target: T2, C-C chemokine receptor type 1 (Homo sapiens, UniProt P32246); experiment: Inhibition of [125I]-MIP-1 alpha binding to recombinant human C-C chemokine receptor type 1 expressed in HEK293 cells; assay type: cell-based
T2 sequence (P32246 whole entry): T1 sequence (whole entry)

[4] = biological target: T2, C-C chemokine receptor type 1; experiment: Inhibition of MIP-1-alpha-induced intracellular calcium mobilization in HEK293 cells expressing human CCR1 receptor; assay type: functional, cell-based
Summary of the method: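 HEK-293 cells overexpressing human CCR1 plated at 80 000 cells/well on poly-D-lysine, cultured one day, loaded with 4 μM Fluo-3 for 1 h at 37 °C in HBSS/Hepes with probenecid, then washed. Compound pretreatment 10 min at 37 °C, then 30 nM MIP-1α stimulation. FLIPR fluorescence read over 3 min at 37 °C. Six-concentration dose curves give IC50.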

inhibition [1]: 0%
SMILES: N#CC(CCCN1CCC(O)(c2ccc(Cl)cc2)CC1)c1cccc(OCc2ccccc2)c1 (centres undefined)

inhibition [2]: 19%
SMILES: N#CC1(CCCN2CCC(c3ccccc3)CC2)c2ccccc2CSc2ccccc21 (centres undefined)

inhibition [1]: 46%
SMILES: N#CC(CCCN1CCC(O)(c2ccc(Cl)cc2)CC1)c1ccccc1OCc1ccccc1 (centres undefined)

inhibition [1]: 0%
SMILES: N#CC(CCCN1CCCC(O)(c2ccc(F)cc2)C1)(c1ccccc1)c1ccccc1 (centres undefined)

inhibition [1]: 51%
SMILES: N#CC(CCCN1CCC(O)(c2ccc(Cl)cc2)CC1)c1cccc2ccccc12 (centres undefined)

inhibition [1]: 22%
SMILES: N#CC(CCCN1CCC(O)(c2ccc(F)cc2)C1)(c1ccccc1)c1ccccc1 (centres undefined)

inhibition [1]: 30%
SMILES: N#CC(CCCN1CCC(O)(c2ccc(-c3ccccc3)cc2)CC1)(c1ccccc1)c1ccccc1

SMILES: N#CC1(CCCN2CCC(C(=O)O)(c3ccccc3)CC2)c2ccccc2Cc2ccccc21
inhibition [1]: 15%

inhibition [1]: 25%
SMILES: N#CC(CCCN1CCC(O)(c2ccc(Cl)cc2)CC1)c1ccccc1C(F)(F)F (centres undefined)

SMILES: CC(=O)C1(c2ccccc2)CCN(CCCC2(C#N)c3ccccc3CSc3ccccc32)CC1 (centres undefined)
inhibition [2]: 0%

inhibition [1]: 33%
SMILES: N#CC(CCCN1CCC(O)(c2ccc(N)cc2)CC1)(c1ccccc1)c1ccccc1

inhibition [2]: 0%
SMILES: N#CC1(CCCN2CCC(C(O)(c3ccccc3)c3ccccc3)CC2)c2ccccc2CSc2ccccc21 (centres undefined)

SMILES: COC(=O)C1(c2ccccc2)CCN(CCCC2(C#N)c3ccccc3Cc3ccccc32)CC1
inhibition [1]: 62%

Ki [3]: 125 nM
IC50 [4]: 3200 nM
SMILES: N#CCC(C#N)(CCCN1CCC(O)(c2ccc(Cl)cc2)CC1)c1ccccc1 (centres undefined)

Ki [3]: 156 nM
IC50 [4]: 9000 nM
SMILES: N#CC(CCCN1CCC(O)(c2ccc(Cl)cc2)CC1)c1cccc(O)c1 (centres undefined)

Ki [3]: 78 nM
IC50 [4]: 1600 nM
SMILES: N#CC(CCCCN1CCC(O)(c2ccc(Cl)cc2)CC1)(c1ccccc1)c1ccccc1

Ki [3]: 44 nM
IC50 [4]: 3000 nM
SMILES: N#CC1(CCCN2CCC(O)(c3ccc(F)cc3)CC2)c2ccccc2CSc2ccccc21 (centres undefined)

SMILES: N#CC1(CCCN2CCC(O)(c3ccc(Cl)cc3)CC2)c2ccccc2CCc2ccccc21
Ki [3]: 45 nM
IC50 [4]: 7700 nM

inhibition [2]: 0%
SMILES: N#CC1(c2ccccc2)CCN(CCCC2(C#N)c3ccccc3CSc3ccccc32)CC1 (centres undefined)
